This excerpt belongs to a sample that is enriched for hits.
N-glyco inh = increase of ERlucT glycosylation luciferase signal, primary screen, N-linked glycosylation inhibitor project, D54 ERlucT cells, luminescence, set 2 | D54 ERlucT glycosylation luciferase reporter, 24 h; percent of 100 nM tunicamycin response | reporter increase, % at 12.5 µM | 360,000 tested, 0.23% active | AID 588692, 2011;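 active = mean luciferase reporter signal, scaled so untreated is 0 and the glycosylation-blocking control 100, at or above a set limit in every replicate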;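 also: luciferase carries N-glycosylation sites so blocking glycosylation raises the light; 0% = median of neutral control wells and 100% = median of 100 nM tunicamycin wells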
ALR inh = inhibitors of human ALR sulfhydryl oxidase, primary screen, biochemical, H2O2 detection, HRP-luminol luminescence, single point | FAD-linked sulfhydryl oxidase ALR (Homo sapiens), P55789 | purified ALR, DTT oxidation | inhibition, % (concentration not given with the values) | 290,000 tested, 3.8% active;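 active = mean replicate inhibition above about 79%, with every replicate also reaching it, limit read from the data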
Target sequence (P55789 whole entry, looked up): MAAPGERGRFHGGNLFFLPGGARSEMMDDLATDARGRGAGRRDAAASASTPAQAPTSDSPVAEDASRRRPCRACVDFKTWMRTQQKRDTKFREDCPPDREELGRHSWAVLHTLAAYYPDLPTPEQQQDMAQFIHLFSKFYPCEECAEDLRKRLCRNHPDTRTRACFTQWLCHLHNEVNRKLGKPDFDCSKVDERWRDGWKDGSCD
T cell HTS = modulators of CD8 T cell-vesicle binding, primary screen, mouse 2C CD8+ T cells, flow cytometry; 2C CD8+ T cell-vesicle binding; hits give low values; response (vesicle binding), % at 7 µM; 330,000 tested, 0.068% active; AID 2052, 2009;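 active = response, share of CD8 T cells binding vesicles, and their 90th percentile fluorescence all below set limits, cut at about 80% in these data, passing the limit was not always enough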;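 also: values below 100% mean blocked vesicle binding to the CD8+ T cells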
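Material: murine 2C transgenic CD8+ T lymphocytes / Also added: QL9-peptide-loaded Drosophila micro-vesicles bearing Ld, ICAM-1 and B7-1 / Schedule: binding step 1.5 h, 37 °C, antibody labelling 20 min, ice / Signal: flow cytometry, PE anti-B7-1 (FL2) versus Alexa647 anti-CD8 (FL8), PFA-fixed / Evaluation: percent CD8+ FL2 mean versus row control / Benchmarks: naked versus QL9-loaded vesicles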
The depositor's hits bear a star; i = inactive; u = inconclusive; x = not tested or not shown.

SMILES	N-glyco inh	ALR inh	T cell HTS
COc1ccc(NC(=O)/C(C#N)=C/c2ccc(OCCN3CCOCC3)c(OC)c2)c(OC)c1	2	-3	309
Cc1ccc(NS(=O)(=O)c2cccc(C(=O)NC3CCN(Cc4ccccc4)CC3)c2)cc1	-9	x	x
CCOC(=O)c1c(NC(=O)CN2C(=O)NC3(CCCC3)C2=O)sc(C)c1CC	0	2	554
N#C/C(=C\c1cccnc1)C(=O)Nc1ccccc1	6	1	358
C/C(=C\C(=O)c1ccc(Cl)cc1Cl)N(C)C	2	-4	130
N=C1/C(=C/c2ccc(-c3cccc(C(=O)O)c3)o2)C(=O)N=C2SC(CC(=O)N3CCOCC3)=NN12	1	8	408
O=C(O)C1CCN(C(=O)c2ccccc2N2C(=O)[C@@H]3Cc4c([nH]c5ccccc45)C(c4cccc(Cl)c4)N3C2=O)CC1 (stereo not given in full)	2	99*	377
CCC(CC)Nc1ccc(C(CC(N)=O)NC(=O)Cc2ccc(Br)cc2)cc1[N+](=O)[O-] (stereo not given)	50*	4	626
O=C(O)c1cc(O)ccc1NC(=O)c1cccc2ccccc12	1	96*	147
O=C(N[C@@H]1CCC(=O)N(CC[C@H](Oc2ccccc2)c2ccccc2)CC1)OCc1ccccc1	-5	-1	149
COc1ccc(CC(=O)N(Cc2ccccc2)c2ccc(C)cc2)cc1OC	31*	12	356
Cn1c(=O)[nH]c(=O)c2c1nc(Br)n2CC(O)COc1ccccc1 (stereo not given)	0	9	475
COc1cccc2c(SCC(=O)N/N=C/c3ccc(O)c(O)c3)cc(C)nc12	-6	100*	130
O=C(O)c1cc(N/N=C/C=C/c2ccccc2[N+](=O)[O-])ccc1Cl	-2	99*	567
N#Cc1cnn(-c2ccccc2)c1NC(=O)CN1CCOCC1	2	-6	80
CCN(CC(=O)Nc1ccc(NC(C)=O)cc1)C(=O)c1cc2c(s1)CCCCC2	-1	x	419
O=C(c1ccc(Cl)cc1)N1C2C=CC(C2)C1(C(F)(F)F)C(F)(F)F (stereo not given)	1	-4	359
CC(=O)COC(=O)C1=NN(c2ccccc2)C(=O)CC1	2	-7	351
CCOc1ccc(NC(=O)CSc2nncc(=O)[nH]2)cc1	2	99*	396
CCn1c(SCC(=O)Nc2ccc(OCc3ccccc3)cc2)nnc1-c1ccco1	-3	35	314
COc1cc(CN2C(=S)NC(C)(C)CC2(C)O)cc(OC)c1 (stereo not given)	-1	0	159
COc1ccc(NC(=O)CSc2nc3sc4c(c3c(=O)n2-c2ccc(OC)cc2)CCN(C)C4)cc1	-1	98*	238
CS(=O)(=O)N(CC(=O)N1CCN(c2ccccc2)CC1)c1cccc(Br)c1	1	31	506
COc1cccc2sc(Nc3nc(-c4ccncc4)cs3)nc12	8	x	285
O=C(CN1C(=O)C2CCCCC2C1=O)Nc1ccccc1N1CCCC1 (stereo not given)	1	97*	114
SMILES	N-glyco inh	ALR inh	T cell HTS
COc1ccc(CCC(=O)N2CCCc3ccccc32)cc1	-3	-1	175
Cc1ccc(NC(=O)CC2NCCNC2=O)cc1 (stereo not given)	0	-6	206
CCCS(=O)(=O)Nc1c(C(=O)O)[nH]c2ccc(OC)cc12	3	u	558
CC(C)CCC(O)(CCC(C)C)C(=O)NNc1ccccc1	1	8	371
Cn1ccc2c(-c3cccnc3)cc3c(c21)C1CCC3O1 (stereo not given)	5	x	x
COc1ccccc1NC(=O)N1CCC(c2nnc(SCC(N)=O)n2C)CC1	1	-9	663
c1ccc(CSc2ncn(-c3ccccc3)n2)cc1	-9	-2	110
CC(=O)Nc1ccc(N2C(=O)CSC2c2ccccc2[N+](=O)[O-])cc1 (stereo not given)	1	98*	283
CCc1nc(Nc2ccc(N3CCN(C(C)=O)CC3)cc2)c2oc3ccccc3c2n1	2	96*	232
c1ccc(CSC2=NCCCN2)cc1	1	-13	246
Cc1cccc(CCNCc2c(C(=O)O)c(C)n(-c3ccccc3)c2C)c1	-1	-3	228
Nc1nnc(SCC(=O)OCC(=O)Nc2ccc(Br)cc2F)s1	1	-5	131
Cc1c(CCC(=O)N[C@@H](C)C(=O)O)c(=O)oc2c(C)c3oc4c(c3cc12)CCCC4	0	97*	151
Cc1ccc(Nc2c([N+](=O)[O-])c(=O)oc3ccccc23)cc1	0	-3	346
Cn1c(=Nc2ccccc2)sc2ccccc21	0	-3	x
O=C(NNC(=S)Nc1ccc(Br)cc1Cl)c1ccncc1	3	74	233
COC1=C(C)C(O)=C(C(=O)/C=C/c2ccccc2)C(=O)C1(C)C	3	97*	i
O=C(O)CCn1cc(C2CC(c3ccccc3)=NN2c2ccccc2)c(-c2ccccc2)n1 (stereo not given)	2	99*	278
CC(NC(=O)COC(=O)C1CC1C)c1cccc(Cl)c1 (stereo not given)	-1	0	247
FC(F)(F)c1cccc(N2CCN(C(=S)NCC3CCCO3)CC2)c1 (stereo not given)	-1	3	196
O=C(N/N=C/c1ccsc1)c1cc(-c2ccncc2)nc2ccccc12	15	x	206
Cc1cc(F)ccc1-c1cc(C(=O)Nc2ccccc2)[nH]n1	-12	x	x
O=C(CCc1[nH]c2ccccc2c1Sc1ccccc1)NCCO	-1	99*	185
CC(=O)Nc1ccc(N2C(=O)CSC2c2cccc([N+](=O)[O-])c2)cc1 (stereo not given)	0	-17	204
CCN(CC)CCCNC(=O)CCn1nc(-c2ccccc2)ccc1=O	2	-11	256
SMILES	N-glyco inh	ALR inh	T cell HTS
CC1CCCCN1C(=O)CSc1nnc(-c2cccs2)o1 (stereo not given)	-6	x	368
COc1cc(/C=C/C(=O)OCC(=O)Nc2ccccc2Sc2ccc(Cl)cc2)ccc1O	-5	91*	313
O=C1COc2ccc(-c3csc(=Nc4ccc(OC(F)F)cc4)n3CC3CCCO3)cc2N1 (stereo not given)	-4	19	460
COc1cc(C)c(N)cc1C(C)C	1	98*	463
OC1CCC2CN3CCc4c([nH]c5ccccc45)C3CC2C1 (stereo not given)	0	x	x
C#CCOCCOCCOCCNc1nc(N2CCN(C(=O)[C@H](CCC(=O)O)n3cc([C@@H](N)[C@H](C)CC)nn3)CC2)nc(N2CCN(C(=O)[C@H](CCCCN)n3cc([C@@H](N)CC(N)=O)nn3)CC2)n1	0	x	519
O=C(NCc1ccc(OC(F)(F)F)cc1)C1CC2Cn3c(nc4ccccc43)C2N1c1ccccc1 (stereo not given)	2	x	95
CC(=O)c1ccc(NC(=O)c2cc(Cl)sc2Cl)cc1	-2	-18	190
O=c1[nH]c(CSc2nc(-c3ccccc3)cs2)nc2ccccc12	0	-3	326
COc1ccc(C2=Nn3c(nnc3-c3ccco3)SC2)cc1	25*	0	i

From PubChem
